# Assay outcomes (PubChem)
# CAL PDZ FP-1 = inhibitors of human CAL PDZ peptide binding. Q9HD26. purified CAL PDZ, TMR-peptide fluorescence polarization, 1 h. inhibition, % at 24.9 µM. 0.92% of 300,000 active;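 active = mean inhibition of at least 30% with at least half of replicates also reaching 30%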
# ARNT-TACC3 inh = disruptors of human ARNT/TACC3 interaction | Q9Y6A5 | AlphaScreen His-ARNT PAS-B/GST-TACC3 binding, luminescence; TACC3 fragment carries E629A point mutation | inhibition, % at 9.99 µM | 0.66% of 390,000 active | AID 623870;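 active = mean inhibition of replicates at least 50% and at least half of replicates each reaching 50%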
# CAL PDZ FP-2 = inhibitors of human CAL PDZ peptide binding. Q9HD26. purified CAL PDZ, TMR-peptide fluorescence polarization, 1 h. inhibition, % at 20 µM. 0.02% of 330,000 active. AID 504414;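 active = highest replicate inhibition of at least 40%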
#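 Test system: purified CerCALP PDZ construct; Compound dosing: one concentration, 20 µM compound; Also added: TMR-labelled reporter peptide T*-PRC34 bound in PDZ groove; Read-out: inhibition from polarization loss; Controls: unlabelled peptide and DMSO controls; Signal: FP readout, S and P plane fluorescence; Incubation: 1 h at RT.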
# PGC1a acetyl inh = lowers PGC1a acetylation signal in U2OS cells. AlphaScreen anti-acetyl-lysine; with virally co-expressed GCN5 acetyltransferase. inhibition, % at 15.6 µM. 0.17% of 350,000 active;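 active = every replicate shows inhibition of at least 40%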
# CFTR F508del cor = CFTR F508del correction in bronchial cells; CFBE cells, YFP halide quenching; stimulated with forskolin plus potentiator P3; % fluorescence drop versus neutral controls; activity (quench increase), % at 7.58 µM; 0.36% of 350,000 active; AID 720511;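 active = mean added fluorescence quench of at least 8% versus neutral control, with both replicates also reaching 8%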;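 note: cells transiently co-express mutant CFTR-F508del with the halide-sensitive YFP; corrector assay measuring rescue of mutant channel to the surface after 24 h compound exposure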
# miR122 inh = inhibitors of miR-122 in Huh7 cells; activation (reporter increase), % at 12.5 µM; 0.3% of 340,000 active; AID 602342; Huh7 miR-122 Renilla luciferase sensor, 48 h; neutral wells = 0, positive control = 100;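 active = mean replicate activation score at least 90 and every replicate individually at or above 90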;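 note: higher luciferase means less miR-122 activity so hits act as miR-122 inhibitors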
# A number is an active result; . = inactive; / = no result given; [ ] = dose if it differs, or a comment. Compounds with a hit are over-represented: about 1.7% of the library has one in this group of screens.
SMILES,CAL PDZ FP-1,ARNT-TACC3 inh,CAL PDZ FP-2,PGC1a acetyl inh,CFTR F508del cor,miR122 inh
COc1ccccc1N(CC(=O)N1CCCC1)S(=O)(=O)c1ccc(C)cc1,.,.,.,/,.,/
Brc1ccc2c(c1)C(C1=NCCN1)c1ccccc1CS2 (stereo unspecified),.,.,.,.,10.8,.
CC(C)Cn1nc(NC(=O)C(C)(C)C)c2cc3ccccc3nc21,/,.,.,/,/,/
CCOc1ccc(NC(=S)NC(=O)C2CCCC2)cc1,32.1,.,.,/,.,.
COc1ccc(Cl)cc1S(=O)(=O)N1CCCC1=O,.,.,/,.,.,/
COc1ccc(CNc2ccc(-c3ccccc3OC)nn2)cc1,56,.,.,.,/,.
C/C(=N\NC(=O)C1COc2ccccc2O1)c1ccccn1 (stereo unspecified),.,64,.,.,/,.
C[C@@]12C(=O)OC(=O)[C@]1(C)C1CCC2O1,.,.,.,47,.,.
CCOc1ccc(NC(=O)c2cc(OC)nc3ccccc23)cc1,.,.,.,/,11,/
O=C(Nc1ccccc1F)N1CC(=O)N2[C@H](CO)[C@@H](c3ccc(C#CC4CC4)cc3)[C@@H]2C1,/,/,/,.,.,/
Cc1ccc(N2C(=O)CC(N(O)C3CC(=O)N(c4ccc(C)cc4)C3=O)C2=O)cc1 (stereo unspecified),59,.,.,.,/,.
COCCCNC(=S)NNC(=O)c1ccccc1Br,.,.,.,/,.,/
Cc1cccc(S(=O)(=O)N[C@H]2CC[C@H](CCNC(=O)c3cnccn3)O[C@@H]2CO)c1,/,.,/,.,.,/
COC/C=C/C1=CC2=CC(=O)C(C)(OC(=O)c3cnc4ccccc4n3)C(=O)C2=CN1CCOC (stereo unspecified),.,.,.,/,.,/
C[C@@H]1CN([C@H](C)CO)C(=O)c2cc(NC(=O)Nc3ccc(C(F)(F)F)cc3)ccc2O[C@H]1CN(C)Cc1ccc(Cl)c(Cl)c1,37,.,.,.,.,.
O=C(Nc1cccc(-n2cnnn2)c1)c1ccc(OC(F)(F)F)cc1,98.4,.,.,.,.,.
CO[C@@H]1CN(C)C(=O)c2cc(NC(=O)CC(F)(F)F)ccc2OC[C@@H](C)N(C(=O)c2ccccc2F)C[C@@H]1C,/,/,/,.,.,/
CN(C)S(=O)(=O)c1ccc(SCC(=O)Nc2cccc(S(=O)(=O)N3CCCC3)c2)nc1,.,.,.,.,.,.
CN(C)S(=O)(=O)c1cccc(COc2ncnc3c(Cl)cc(Cl)cc23)c1,56,/,.,.,.,.
CCn1c(SCC(=O)Nc2ccc(N3CCOCC3)cc2)nnc1-c1ccc(OC)cc1,/,.,.,.,.,141.6
Cc1cccc(NC(=O)CSc2nc(=O)n(CCCN3CCOCC3)c3c2CCCC3)c1,48,.,.,.,.,.
CCOC(=O)/C(=C/C=C1\Sc2cc(C)c(C)cc2N1CC)C(C)=O,.,.,.,.,39.0,/
Cn1nnnc1SCC(=O)Nc1ccc(Oc2ccccc2)cc1,.,.,.,/,/,.
COc1ccccc1-c1nc(-c2ccccn2)no1,/,.,.,.,.,.
COc1ccc(Nc2nnc(C)c3ccccc23)cc1C(N)=O,.,/,.,.,/,.
SMILES,CAL PDZ FP-1,ARNT-TACC3 inh,CAL PDZ FP-2,PGC1a acetyl inh,CFTR F508del cor,miR122 inh
CSc1nnc(-c2cc3c(s2)-c2ccccc2CC3)o1,.,.,.,.,/,.
COc1cc(C(=O)c2cocc2C(=O)c2ccc3c(c2)OCO3)cc(OC)c1OC,.,.,.,.,13,.
CC1=CCC2C(=O)N(c3cccc(C(=O)Nc4ccc(Cl)cc4)c3)C(=O)C2C1 (stereo unspecified),.,.,.,.,.,.
COCC(=O)N(C)C[C@@H]1Oc2ncc(C3=CCCC3)cc2C(=O)N([C@H](C)CO)C[C@@H]1C,/,/,/,.,.,/
COCC(=O)N[C@@H]1CC[C@@H](CC(=O)N2CCCCC2)O[C@@H]1CO,/,.,/,.,.,.
COCC#Cc1cnc2c(c1)C(=O)N([C@H](C)CO)C[C@H](C)[C@@H](CN(C)C(=O)c1cccc(F)c1)O2,/,.,/,.,.,.
CN(Cc1ccccc1)S(=O)(=O)c1ccc(NC(=S)NC(=O)C2CCCCC2)cc1,.,.,.,/,.,125.0
CO[C@@H]1CN(C)C(=O)c2ccc(NC(=O)c3ccccc3)cc2OC[C@@H](C)N(C(C)=O)C[C@@H]1C,/,/,/,.,.,/
O=S1(=O)CC/C(=N\Nc2ccccc2)c2ccsc21,33.2,.,.,/,.,/
CCOc1ncccc1C(=O)OCC(=O)N(CC(C)C)C1CCS(=O)(=O)C1 (stereo unspecified),56.6,.,.,/,.,.
Cc1ccc(S(=O)(=O)N[C@H]2CC[C@@H](CCNC(=O)C3CCCCC3)O[C@H]2CO)cc1,/,.,/,.,.,.
O=C1c2cccc3c(N4CCCCC4)ccc(c23)C(=O)N1CCO,.,.,.,.,/,.
COc1ccc(S(=O)(=O)Nc2ccc3c(c2)C(=O)N([C@@H](C)CO)C[C@H](C)[C@@H](CN(C)CC2CC2)OCCCC[C@H](C)O3)cc1,/,.,/,.,.,.
CCOC(=O)CSc1nc2cc(C(=O)NCC3CCCO3)ccc2c(=O)n1Cc1ccco1 (stereo unspecified),.,.,.,.,/,.
CC1(C)Oc2ccc(C(=O)N3CCCCC3)cc2N(CC(=O)NCc2ccccc2)C1=O,.,/,.,.,/,.
Cc1ccc(NC(=O)COc2ccccc2C(=O)NCCc2ccccc2)cc1,72,.,.,.,/,.
CC(=O)N1c2ccc(S(=O)(=O)N3CCCC3)cc2CC1C(=O)NCc1ccccc1F (stereo unspecified),.,.,.,.,.,.
CCOc1cc(C)c(S(=O)(=O)Nc2ccc3cn[nH]c3c2)cc1C,.,.,.,.,/,124
CCN(Cc1ccccc1)Cc1nc(CCc2ccccc2)no1,.,.,.,.,.,/
CCSc1ccccc1C(=O)NCCc1ccccc1,46,.,.,/,.,/
CN(C)C1CCN(Cc2cc(COCc3ccccc3)c3cccnc3c2O)C1 (stereo unspecified),.,75,.,/,/,/
C[C@H](NC(=O)OC(C)(C)C)C(=O)N/N=C/c1cccc2nccnc12,.,27,.,.,.,.
CCCCNC(=O)c1ccccc1NS(=O)(=O)c1ccc2c(c1)OCCO2,.,.,.,.,/,.
O=[N+]([O-])c1ccc(N=Nc2c(O)[nH]c3ccc(F)cc23)cc1,42,.,/,.,.,.
Cc1noc(C)c1NC(=O)Nc1cccc2c1O[C@@H](CN(C)Cc1ccc(Cl)c(Cl)c1)[C@@H](C)CN([C@H](C)CO)C2=O,/,.,/,.,.,114.1[16.7 µM]
